Here are results for two compounds from ChEMBL document CHEMBL4428071 (J Med Chem, 2016).

For one data set, the species on record is Homo sapiens. Description: Inhibition of TEL-fused cKIT L567P mutant (unknown origin) expressed in mouse BA/F3 cells assessed as cell growth inhibition after 72 hrs by cell titer-glo assay. The class given is cell-based. In a few lines: (§1)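 Cells seeded at 3000 per well and exposed to serial compound dilutions for 72 h. Viability read by CellTiter-Glo luminescence and normalised to DMSO controls; mean of three independent measurements. BaF3 lines kept IL-3-free in RPMI 1640/10% FBS after retroviral transduction and puromycin selection. GIST lines grown in DMEM/10% FBS.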
(In general: ATP-based viability assays read luminescence as a measure of living cells.)

The subject of data set [1] is Mast/stem cell growth factor receptor Kit (Homo sapiens), P10721 [V654A]. Description: Inhibition of TEL-fused cKIT V654A mutant (unknown origin) expressed in mouse BA/F3 cells assessed as cell growth inhibition after 72 hrs by cell titer-glo assay. Type of data set: cell-based. Summed up: as §1
For data set [2], the system named is Mast/stem cell growth factor receptor Kit (Homo sapiens), P10721 [T670I]. Kind of data set: Inhibition of TEL-fused cKIT T670I mutant (unknown origin) expressed in mouse BA/F3 cells assessed as cell growth inhibition after 72 hrs by cell titer-glo assay. Type of data set: cell-based. In a few lines:
as §1

Data set [3] in a line: Cytotoxicity mouse BA/F3 cells assessed as cell growth inhibition after 72 hrs by cell titer-glo assay. Type of data set: cell-based, BaF3. Summed up:
as §1

Data set [4] deals with Mast/stem cell growth factor receptor Kit (Homo sapiens), P10721 [N822K]. Description: Inhibition of TEL-fused cKIT N822K mutant (unknown origin) expressed in mouse BA/F3 cells assessed as cell growth inhibition after 72 hrs by cell titer-glo assay. The class given is cell-based. In a few lines: as §1
The test system of data set [5] is Mast/stem cell growth factor receptor Kit (Homo sapiens), P10721 [D816V]. Description: Inhibition of TEL-fused cKIT D816V mutant (unknown origin) expressed in mouse BA/F3 cells assessed as cell growth inhibition after 72 hrs by cell titer-glo assay. The class given is cell-based. In a few lines: as §1
Data set [6] has as its system Mast/stem cell growth factor receptor Kit (Homo sapiens), P10721 [V559D,V654A]. Kind of data set: Inhibition of TEL-fused cKIT V559D/V654A double mutant (unknown origin) expressed in mouse BA/F3 cells assessed as cell growth inhibition after 72 hrs by cell titer-glo assay. The class given is cell-based. In a few lines: as §1
Data set [7] relates to Mast/stem cell growth factor receptor Kit (Homo sapiens), P10721 [T670I]. Description: Inhibition of […] cKIT T670I mutant in human GIST-5R cells assessed as cell growth inhibition after 72 hrs by cell titer-glo assay. Type of data set: cell-based.
Data set [8] shares this test system. The conditions noted are these: 1 uM.
Data set [9] shares this test system. The conditions noted are these: 1 uM. This is another data set of the same source.
The test system is the same in data set [10]. The following applies: 1 uM. The source holds these as a separate data set.
Data set [11] shares this test system. The following applies: 1 uM. The source holds these as a separate data set.
Data set [12] shares this test system. The following applies: 1 uM. This is another data set of the same source.
Data set [13] shares this test system. The conditions noted are these: 1 uM. This is another data set of the same source.
The subject of data set [14] is Mast/stem cell growth factor receptor Kit (Homo sapiens), P10721 [V559D,T670I]. Description: Inhibition of TEL-fused cKIT T670I/V559D double mutant (unknown origin) expressed in mouse BA/F3 cells assessed as cell growth inhibition after 72 hrs by cell titer-glo assay. The class given is cell-based. Summed up:
as §1

Data set [15] concerns the target Mast/stem cell growth factor receptor Kit (Homo sapiens, UniProt P10721). Description: Inhibition of wild type cKIT in human GIST-T1 cells assessed as cell growth inhibition after 72 hrs by cell titer-glo assay. Type of data set: cell-based. In a few lines:
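GIST-T1 cells (cKIT wt) grown in DMEM with 10% FBS and 1% penicillin/streptomycin at 37 °C, 5% CO2. Viability read by CellTiter-Glo luminescence and normalized to DMSO controls. GI50 taken from the mean of three independent measurements.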

Calls of active or inactive are those of the source. No cut-off for these calls is given here.

Chain of Mast/stem cell growth factor receptor Kit (Homo sapiens), P10721 [T670I] (P10721 whole entry T670I, the tested form may be a part): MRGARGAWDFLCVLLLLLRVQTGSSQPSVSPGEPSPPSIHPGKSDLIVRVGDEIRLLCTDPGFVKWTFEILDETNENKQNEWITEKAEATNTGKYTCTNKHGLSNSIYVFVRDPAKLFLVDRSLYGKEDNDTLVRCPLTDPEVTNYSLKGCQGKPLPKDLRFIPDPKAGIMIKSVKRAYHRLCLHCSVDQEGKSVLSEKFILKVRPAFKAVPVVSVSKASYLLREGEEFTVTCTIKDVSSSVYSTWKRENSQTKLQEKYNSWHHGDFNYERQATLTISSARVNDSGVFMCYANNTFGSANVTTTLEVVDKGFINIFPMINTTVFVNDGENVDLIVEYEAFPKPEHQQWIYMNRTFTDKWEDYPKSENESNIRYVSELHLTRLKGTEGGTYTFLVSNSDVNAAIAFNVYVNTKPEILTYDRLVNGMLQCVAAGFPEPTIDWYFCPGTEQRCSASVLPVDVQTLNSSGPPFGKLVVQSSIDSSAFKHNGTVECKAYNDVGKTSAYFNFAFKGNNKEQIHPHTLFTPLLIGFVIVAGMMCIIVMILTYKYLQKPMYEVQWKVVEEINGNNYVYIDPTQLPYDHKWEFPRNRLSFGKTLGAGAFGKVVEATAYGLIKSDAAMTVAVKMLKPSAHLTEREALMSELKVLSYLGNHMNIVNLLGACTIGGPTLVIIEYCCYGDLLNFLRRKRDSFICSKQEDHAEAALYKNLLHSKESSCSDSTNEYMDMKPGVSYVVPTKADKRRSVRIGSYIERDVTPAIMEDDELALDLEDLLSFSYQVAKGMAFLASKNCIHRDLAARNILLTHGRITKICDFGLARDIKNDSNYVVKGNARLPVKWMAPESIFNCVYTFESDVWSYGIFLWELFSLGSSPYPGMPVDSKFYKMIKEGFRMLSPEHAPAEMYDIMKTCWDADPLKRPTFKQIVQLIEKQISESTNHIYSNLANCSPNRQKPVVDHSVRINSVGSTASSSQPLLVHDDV
Chain of Mast/stem cell growth factor receptor Kit (Homo sapiens), P10721 [D816V] (P10721 whole entry D816V, the tested form may be a part): as the sequence (P10721 whole entry T670I, the tested form may be a part) above, with I670T, D816V counted along it
Chain of Mast/stem cell growth factor receptor Kit (Homo sapiens), P10721 [V654A] (P10721 whole entry V654A, the tested form may be a part): as the sequence (P10721 whole entry T670I, the tested form may be a part) above, with V654A, I670T counted along it
Chain of Mast/stem cell growth factor receptor Kit (Homo sapiens), P10721 [V559D,V654A] (P10721 whole entry V559D/V654A, the tested form may be a part): as the sequence (P10721 whole entry T670I, the tested form may be a part) above, with V559D, V654A, I670T counted along it
Chain of Mast/stem cell growth factor receptor Kit (Homo sapiens), P10721 [V559D,T670I] (P10721 whole entry V559D/T670I, the tested form may be a part): as the sequence (P10721 whole entry T670I, the tested form may be a part) above, with V559D counted along it
Chain of Mast/stem cell growth factor receptor Kit (P10721 whole entry): as the sequence (P10721 whole entry T670I, the tested form may be a part) above, with I670T counted along it
Chain of Mast/stem cell growth factor receptor Kit (Homo sapiens), P10721 [N822K] (P10721 whole entry N822K, the tested form may be a part): as the sequence (P10721 whole entry T670I, the tested form may be a part) above, with I670T, N822K counted along it

Consider `Cc1ccc(NC(=O)c2ccc(CN3CCN(C)CC3)cc2)cc1Nc1nccc(-c2cccnc2)n1` [IMATINIB], for which the GI50 is 10 nM in the data set listed under Homo sapiens; 700 nM in data set [1]; 9600 nM in data set [2]; 360 nM in [4]; above 10000 nM in data set [5]; 700 nM in data set [6]. In addition, in data set [7], the 50% growth inhibitory concentration (GI50) is 8300 nM. Moreover, in [3], the 50% growth inhibitory concentration (GI50) at 72 h was above 10000 nM. For the same compound, the inhibition entry in [8], in [9], in data set [10], in data set [11], in [12] and in data set [13] was “inactive” in each case.

For `CCN(CC)CCNC(=O)c1c(C)[nH]c(/C=C2\C(=O)Nc3ccc(F)cc32)c1C` [SUNITINIB], the GI50 in the data set filed under Homo sapiens was 3 nM; in data set [1], 6 nM; in [2], 5 nM; in [5], 420 nM; in [14] it was 7 nM; in [6], 6 nM. For the same compound, in data set [15], the GI50 worked out at 5 nM. In data set [3], the GI50 at 72 h was determined as 1600 nM.

A word on the GI50: it is the concentration that inhibits growth by half.
